This is a sample that favours compounds with a hit; in the whole collection about 5.1% have one here.
STAT3 blocker – reduces IL-6 driven STAT3 reporter signal | U3A cells, IL-6 STAT3-luciferase reporter, luminescence; host cell line lacks STAT1 | inhibition, % at 5.5 µM | actives 0.89% (n = 190,000);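 active = inhibition above the mean inhibition across all screened compounds plus 3 SD, cut at about 44% in these data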;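 also: 0% = DMSO only wells and 100% = 100 µM nifuroxazide control wells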
STAT1 inh-1 – STAT1 signaling inhibition | AID 920 | actives 0.35% (n = 200,000) | NIH 3T3 STAT1-luciferase reporter, IFN-gamma, luminescence | inhibition, % at 5.5 µM;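 active = inhibition above a set limit, the mean inhibition across all tested compounds plus 3 SD, cut at about 34% in these data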;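 also: 0% = IFN-gamma with DMSO and 100% = IFN-gamma with 300 µM nifuroxazide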
STAT1 act – increases IFN-gamma driven STAT1 reporter signal. actives 2.6% (n = 200,000). AID 932. activation (% of control), % at 5.5 µM. NIH 3T3 STAT1-luciferase reporter, luminescence; 100% = IFN-gamma alone, no compound;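 active = activation above the screen-wide mean activation plus 3 SD, cut at about 130% in these data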;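 also: raw ratio to IFN-gamma control signal so 100% means no change and 0% no light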
APP 5'UTR act – activates APP 5'UTR luciferase reporter; actives 1% (n = 190,000); AID 1276; activation, % at 2 µM; SH-SY5Y APP 5'UTR luciferase reporter, luminescence; zero percent = DMSO vehicle wells;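 active = activation above a set limit, based on mean plus 3 SD of controls, cut at about 140% in these data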
STAT3 activator – STAT3 signaling activation; U3A cells, IL-6 STAT3-luciferase reporter, luminescence; 100% = signal with IL-6 EC80 alone; activation (% of control), % at 5.6 µM; actives 0.91% (n = 190,000); AID 871;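 active = activation above the screen-wide mean of compound activation plus 3 SD, cut at about 130% in these data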;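 also: 0% = background luminescence of wells with medium and substrate only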
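Test system: human U3A cells carrying STAT3-luciferase construct; control set: IL-6-only wells as 100% reference; timing: compound pre-incubation 1 h before IL-6, then 6 h stimulation at 37 °C; also added: IL-6 stimulus at 33 ng/mL final; evaluation: % activation versus median of IL-6-stimulated wells; detection: reporter luminescence signal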
NF-kB neuron act – raises NF-kB expression in human neuronal cells; NF-kB reporter expression; active compounds read high; fold change at 12.5 µM; actives 1.6% (n = 190,000); in the data active = fold change above about 3.3
STAT1 inh-2 – confirmation of STAT1 signaling inhibitors. shares compounds with STAT1 inh-1. NIH 3T3 STAT1-luciferase reporter, IFN-gamma, luminescence. inhibition, % at 5.5 µM. actives 55% (n = 200). AID 1263;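 active = triplicate mean inhibition exceeding the hit cutoff computed for the primary STAT1 screen, cut at about 35% in these data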;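 also: 0% = DMSO with IFN-gamma and 100% = 300 µM nifuroxazide with IFN-gamma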
NFkB inh STAT1ct – NF-kappaB inhibition in STAT1 inhibitor counter-screen; actives 30% (n = 200); shares compounds with STAT1 inh-1; HEK293T NF-kB luciferase reporter, TNF-alpha induced, luminescence; inhibition, % at 5.7 µM;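 active = inhibition above the mean of solvent-only control wells plus 3 SD of those wells, cut at about 15% in these data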;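 also: 0% = DMSO with TNF-alpha and 100% = MG-132 control with TNF-alpha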
STAT3 inh 2 – counter-screen for STAT1 inhibitors: STAT3 inhibition; inhibition, % at 5.7 µM; shares compounds with STAT1 inh-1; actives 20% (n = 200); AID 1310; U3A cells, IL-6 STAT3 luciferase reporter, luminescence; cells lacking STAT1;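 active = inhibition above the mean of solvent-only control wells plus 3 SD, set per campaign, cut at about 25% in these data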;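 also: 0% = IL-6 plus DMSO and 100% = IL-6 plus nifuroxazide control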
An asterisk follows results filed as active; nt = not tested or not shown.

SMILES | STAT3 blocker | STAT1 inh-1 | STAT1 act | APP 5'UTR act | STAT3 activator | NF-kB neuron act | STAT1 inh-2 | NFkB inh STAT1ct | STAT3 inh 2
COc1ccc(-c2cc(C(F)(F)F)nc(S(=O)(=O)CCCC(=O)Nc3cccc(O)c3)n2)cc1OC | 9 | 38* | 64 | 12 | 102 | 1.7 | 39* | -7 | -44
CCOc1cc(S(=O)(=O)NCC2OCCc3ccccc32)c(OCC)cc1-n1cnnn1 (stereo unspecified) | 4 | 3 | 95 | 5 | 100 | 1.1 | nt | nt | nt
Cn1cc([N+](=O)[O-])c(C(=O)Nc2cc(Oc3ccccc3)cc([N+](=O)[O-])c2)n1 | 18 | 35* | 69 | -97 | 87 | 0.72 | 40* | 24* | -1
COc1ccc(CCNC(=O)Cn2c(=O)n(-c3cc(F)ccc3F)c(=O)c3sccc32)cc1OC | 8 | 53* | 51 | 4 | 97 | 0.77 | 34 | 3 | 7
C=CCN=c1scc(C)n1/N=C/c1ccc(O)c(O)c1 | 20 | -12 | 111 | 8 | 87 | 2 | nt | nt | nt
CCc1ccc(-c2nc(CSCC(=O)NCc3ccco3)c(C)o2)cc1 | 28 | 83* | 24 | -47 | 84 | 0.29 | 75* | 37* | 23
Cc1ccc(C(=O)NC(=S)Nc2ccc(-c3ccc(CO)o3)cc2)cc1 | 7 | 64* | 41 | 15 | 95 | 1.4 | 26 | -8 | -2
CCn1c(SCC(=O)NNC(=O)c2ccc(OC)cc2)nnc1-c1ccco1 | 0 | 0 | 99 | 13 | 101 | 0.93 | nt | nt | nt
O=C(Nc1cc(C(=O)N2CCCC2)ccc1N1CCCC1)c1ccccc1F | 17 | 51* | 53 | -2 | 89 | 0.66 | 48* | 11 | 8
O=C(/C=C/c1cn(-c2ccccc2)nc1-c1cccnc1)N1CCCC1 | 26 | 71* | 34 | -19 | 83 | 0.69 | 55* | 37* | 33*
Cc1ccc(-c2nc3sc4c(c3c(=O)n2N)CC(C)(C)OC4)cc1 | 21 | -4 | 102 | -4 | 83 | 1.1 | nt | nt | nt
O=c1cc(CSc2nc3ccccc3c(=O)[nH]2)c2ccc(O)cc2o1 | 5 | 69* | 35 | 22 | 100 | 0.5 | 52* | 14 | 1
CN1CCN(NC(=S)NC(C)(C)CC(C)(C)C)CC1 | -2 | 8 | 93 | 16 | 106 | 1 | nt | nt | nt
COc1ccc(/C=N/Nc2ccccn2)c(OC)c1OC | 10 | -17 | 115 | 36 | 94 | 1 | nt | nt | nt
CSc1ccc(S(=O)(=O)N(C)Cc2ccccc2)cc1 | 0 | 2 | 98 | 18 | 109 | 0.92 | nt | nt | nt
CC(=O)Nc1c(C(=O)N2CCOCC2)sc2nc3c(cc12)COC(C)(C)C3 | -3 | -1 | 101 | 5 | 104 | 1.1 | nt | nt | nt
Cc1cc([N+](=O)[O-])ccc1N=Nc1c(N)[nH]n(-c2ccccc2)c1=O | 3 | -5 | 104 | 19 | 98 | 1.2 | nt | nt | nt
COc1ccc(CCNC(=O)Cn2c(=O)n(-c3ccc(F)cc3F)c(=O)c3sccc32)cc1OC | 8 | 40* | 61 | 0 | 95 | 0.88 | 31 | 7 | 12
CCOC(=O)c1c(C)nc2sc3c(=O)n(-c4ccc(OC)cc4)nnc3c2c1-c1ccc(OC)cc1 | 8 | 50* | 56 | -8 | 95 | 0.81 | 48* | 9 | 9
O=C(COC(=O)Cc1ccccc1F)Nc1ccc(SC(F)F)cc1 | -2 | -5 | 104 | 9 | 100 | 1.1 | nt | nt | nt
COc1cc(/C=N/Nc2ccccn2)cc(OC)c1O | 17 | -6 | 107 | -15 | 89 | 1.9 | nt | nt | nt
CCOc1ccc(NC(=O)CC2C(=O)N(c3ccccc3)C(=O)N2CCc2cccs2)cc1 (stereo unspecified) | 11 | 12 | 89 | -6 | 89 | 1.1 | nt | nt | nt
COc1ccc(CCNC(=O)Cn2c(=O)n(-c3ccc(F)cc3)c(=O)c3sccc32)cc1OC | 17 | 50* | 52 | 4 | 88 | 1.2 | 35* | 4 | 6
O=C(Nc1ccc(C(=O)N2CCCC2)cc1)c1ccccc1F | 3 | -12 | 111 | 22 | 101 | 1.6 | nt | nt | nt
Clc1ccc(-c2ccnc(-n3cccc3)n2)s1 | -26 | 1 | 98 | 13 | 131 | 1.2 | nt | nt | nt
SMILES | STAT3 blocker | STAT1 inh-1 | STAT1 act | APP 5'UTR act | STAT3 activator | NF-kB neuron act | STAT1 inh-2 | NFkB inh STAT1ct | STAT3 inh 2
COc1ccc(CCNC(=O)Cn2c(=O)n(-c3ccc(C)c(F)c3)c(=O)c3sccc32)cc1OC | 4 | 52* | 51 | -2 | 105 | 0.77 | 45* | 16* | 19
O=C(CCl)N(c1ccccc1)c1ccccc1 | 31 | 36* | 66 | -45 | 76 | 0.15 | 36* | 24* | 24
Cc1cccc(N(C(=O)CNC(=O)c2cccs2)C(C(=O)NC2CCCC2)c2cccnc2)c1 (stereo unspecified) | 9 | -4 | 104 | -2 | 98 | 0.99 | nt | nt | nt
CCCCCCC(=O)N(O)C1CC(=O)N(Cc2ccccc2)C1=O (stereo unspecified) | 22 | 35* | 68 | 0 | 83 | 1.4 | 30 | 11 | 22
Cc1ccc(O)c(C2=NCCNC(C(F)(F)F)=C2)c1 | -4 | -10 | 109 | -2 | 100 | 1.1 | nt | nt | nt
Cc1ccc(-n2nc(C(=O)O)c3ccccc3c2=O)cc1C | 15 | 54* | 55 | -5 | 88 | 1 | 49* | 2 | 8
O=C(c1sc2cccc(F)c2c1Cl)N1CCN(c2ncccn2)CC1 | 4 | -4 | 104 | 23 | 99 | 0.92 | nt | nt | nt
Cc1ccc(Nc2cc(-n3nc(C)cc3C)ncn2)c(C)c1 | 21 | 11 | 90 | 1 | 87 | 1.3 | nt | nt | nt
COc1ccc2[nH]c3c(=O)n4c(nc3c2c1)SCCC4 | 25 | 37* | 66 | 13 | 83 | 1.1 | 12 | -4 | 17
Cc1sc(-c2ccccn2)nc1OC(=O)c1ccc(F)cc1F | 14 | 74* | 30 | -21 | 93 | 1.2 | 50* | 24* | -11
CCOC(=O)C1=C(CC)Nc2ccccc2N=C1NC(=O)c1ccc(OC)c(S(=O)(=O)N2CCCCC2C)c1 (stereo unspecified) | -6 | 37* | 65 | 17 | 107 | 1.1 | 17 | -2 | -22
O=C(CCc1ccccc1)NCCC1=CCCCC1 | -1 | -3 | 103 | 4 | 98 | 1.7 | nt | nt | nt
O=C(C1CCC(CNc2nc(=S)[nH]c3ccccc23)CC1)N1CCN(c2ccc(F)cc2)CC1 (stereo unspecified) | 6 | 48* | 55 | 2 | 97 | 0.76 | 33 | 6 | 19
Clc1ccccc1-c1nnc2sc(-c3ccc4c(c3)OCO4)nn12 | -3 | -2 | 102 | 22 | 106 | 1.2 | nt | nt | nt

Screening results as filed in PubChem BioAssay.
